Data on five molecules can be found in PubChem BioAssay AID588747 (Vanderbilt Specialized Chemistry Center, 2011).

SMILES strings stand for the structures. Calls of active or inactive are those of the source.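 Rule for the calls: active = a dose-dependent rise in calcium signal, with potency and percent of maximal acetylcholine response fitted; inactive = the rest.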

Muscarinic acetylcholine receptor M5 (Homo sapiens), sequence (P08912 whole entry, looked up): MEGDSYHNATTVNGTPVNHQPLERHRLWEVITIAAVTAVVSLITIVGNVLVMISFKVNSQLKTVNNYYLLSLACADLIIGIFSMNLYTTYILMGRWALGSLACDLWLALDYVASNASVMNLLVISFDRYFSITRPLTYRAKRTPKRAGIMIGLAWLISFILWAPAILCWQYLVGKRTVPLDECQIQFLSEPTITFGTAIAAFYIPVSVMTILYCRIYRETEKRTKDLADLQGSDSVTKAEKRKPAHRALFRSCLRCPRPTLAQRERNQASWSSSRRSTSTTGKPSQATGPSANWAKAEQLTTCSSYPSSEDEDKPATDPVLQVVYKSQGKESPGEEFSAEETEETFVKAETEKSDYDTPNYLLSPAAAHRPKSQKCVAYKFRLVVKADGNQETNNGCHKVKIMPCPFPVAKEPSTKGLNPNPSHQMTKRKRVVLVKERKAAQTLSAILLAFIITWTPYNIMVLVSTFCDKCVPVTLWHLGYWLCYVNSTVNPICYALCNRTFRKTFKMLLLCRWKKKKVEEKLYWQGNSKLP

This test addresses Muscarinic acetylcholine receptor M5 (Homo sapiens) (UniProt P08912). The test is described as follows: potentiation of ACh at human M5 – CHO cells, calcium fluorescence, counter-screen for M4 PAM project, dose response (AID 588747). The following applies: CHO hM5, calcium Fluo-4 fluorescence, ACh EC20 potentiation; series mostly up to 30 µM. Put shortly: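 Material: human M5-expressing CHO cells; Also added: acetylcholine at EC20, then acetylcholine at EC80; Measured by: Fluo-4 calcium fluorescence; Controls: 1 mM acetylcholine as maximal response; Times: compound pre-incubation 144 s, EC80 ACh 86 s after EC20, 37 °C; Doses: concentration series, log M −9.29 to −4.52, 0.3% DMSO.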
In general terms: Counterscreens check selectivity or assay interference.
As to `Cc1nc2sc(C(=O)NCc3nccs3)c(N)c2c(C)c1Cl`, the outcome was inactive.
The result for `Cc1nc2sc(C(=O)NC3CC3)c(N)c2c(C)c1Cl` reads “inactive”; that for `Cc1nc2sc(C(=O)NCCc3ccncc3)c(N)c2c(C)c1Cl`, “inactive”; that for `Cc1nc2sc(C(=O)NCc3ccncn3)c(N)c2c(C)c1Cl`, “inactive”.
Take `Cc1nc2sc(C(=O)NCc3cccc(F)c3F)c(N)c2c(C)c1Cl`: the outcome was inactive.
